IC50, Activity and Ratio IC50 data for nine compounds are collected here from ChEMBL document CHEMBL1144594, “Synthesis and biological evaluation of 4-amino derivatives of benzimidazoquinoxaline, benzimidazoquinoline, and benzopyrazoloquinazoline as potent IKK inhibitors” (Bioorg Med Chem Lett, 2007).

Each structure is given as a SMILES string. Calls of active or inactive are those of the source. The rule behind the calls is not given here.

Test [1] deals with T1, Inhibitor of nuclear factor kappa-B kinase subunit beta (Homo sapiens, UniProt O14920).
T1 sequence (O14920 whole entry): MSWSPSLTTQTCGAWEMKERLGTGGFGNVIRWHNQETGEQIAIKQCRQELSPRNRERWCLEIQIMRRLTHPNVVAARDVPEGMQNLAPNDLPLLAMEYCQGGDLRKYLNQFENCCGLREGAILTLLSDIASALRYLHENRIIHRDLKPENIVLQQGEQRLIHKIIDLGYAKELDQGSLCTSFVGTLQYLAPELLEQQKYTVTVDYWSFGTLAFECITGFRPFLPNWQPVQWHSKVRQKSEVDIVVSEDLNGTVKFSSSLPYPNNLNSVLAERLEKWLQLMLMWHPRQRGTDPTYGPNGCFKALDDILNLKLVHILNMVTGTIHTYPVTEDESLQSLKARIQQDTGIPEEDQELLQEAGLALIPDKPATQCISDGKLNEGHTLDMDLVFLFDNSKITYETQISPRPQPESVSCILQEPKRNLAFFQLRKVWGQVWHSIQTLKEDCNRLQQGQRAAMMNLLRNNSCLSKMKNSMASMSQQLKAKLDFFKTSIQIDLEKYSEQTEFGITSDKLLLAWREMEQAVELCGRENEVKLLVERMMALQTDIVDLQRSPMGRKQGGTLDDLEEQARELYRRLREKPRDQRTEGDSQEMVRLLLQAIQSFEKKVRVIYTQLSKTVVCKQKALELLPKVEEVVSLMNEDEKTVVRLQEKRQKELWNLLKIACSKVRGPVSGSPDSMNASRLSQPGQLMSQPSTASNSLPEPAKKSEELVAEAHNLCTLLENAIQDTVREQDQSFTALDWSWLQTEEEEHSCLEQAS
Description: Inhibition of IKK2. Put shortly: (§1)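 Enzyme (IKK-2 or IKK-1, typically 0.5 µg/mL final) added at 30 °C to 50 µg/mL GST-IκBα substrate and 20 µM ATP. Read-out is GST-IκBα phosphorylation. IC50 is from a single experiment.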

Test [2] addresses T1, Inhibitor of nuclear factor kappa-B kinase subunit beta. Nature of the test: Inhibition of LPS-induced TNFalpha secretion in THP1 cells. The test is classed as functional, cell-based, THP-1.
Test [3] deals with Mus musculus. Description: Reduction of LPS-induced serum TNFalpha levels in BALB/c mouse at 10 mg/kg, po relative to control. The test is classed as functional. On the set-up: scale not given: the % may be the effect or the level left. Put shortly: (§2)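 Female BALB/c mice, 6–8 weeks old, got inhibitor in 0.2 mL aqueous solution by oral gavage. One hour later they were challenged ip with 1 µg E. coli O111:B4 LPS in 500 µL PBS. Serum was taken 90 min after challenge and TNF-α measured by EIA. Inhibition is relative to vehicle-only LPS-challenged controls.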

Another test is filed under the species Homo sapiens. Description: Selectivity for human IKK2 over human IKK1.
Test [4] has as its target T2, Inhibitor of nuclear factor kappa-B kinase subunit alpha (Homo sapiens, UniProt O15111).
T2 sequence (O15111 whole entry): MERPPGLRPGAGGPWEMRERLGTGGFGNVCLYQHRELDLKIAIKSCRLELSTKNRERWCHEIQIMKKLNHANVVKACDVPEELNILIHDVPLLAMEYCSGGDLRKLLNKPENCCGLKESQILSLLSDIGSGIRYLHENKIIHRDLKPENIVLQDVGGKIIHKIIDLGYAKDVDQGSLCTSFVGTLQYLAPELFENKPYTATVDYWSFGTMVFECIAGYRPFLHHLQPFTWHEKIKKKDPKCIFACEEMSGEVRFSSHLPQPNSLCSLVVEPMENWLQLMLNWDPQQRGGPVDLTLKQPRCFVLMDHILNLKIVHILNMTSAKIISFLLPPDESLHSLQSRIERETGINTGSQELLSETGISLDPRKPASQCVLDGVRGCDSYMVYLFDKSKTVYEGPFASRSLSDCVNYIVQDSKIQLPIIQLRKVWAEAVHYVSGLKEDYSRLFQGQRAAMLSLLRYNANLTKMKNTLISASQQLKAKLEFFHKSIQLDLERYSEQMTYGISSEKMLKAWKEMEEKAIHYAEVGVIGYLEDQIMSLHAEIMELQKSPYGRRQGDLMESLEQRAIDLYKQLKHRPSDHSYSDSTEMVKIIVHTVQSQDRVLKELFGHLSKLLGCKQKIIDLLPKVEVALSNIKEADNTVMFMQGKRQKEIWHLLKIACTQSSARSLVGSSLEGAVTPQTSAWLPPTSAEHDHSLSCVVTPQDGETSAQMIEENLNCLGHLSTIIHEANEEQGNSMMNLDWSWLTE
Description: Inhibition of IKK1. In a few lines: as §1

Test [5] deals with Mus musculus. Nature of the test: Reduction of LPS-induced serum TNFalpha levels in BALB/c mouse at 100 mg/kg, po relative to control. In kind it is functional, organism-based. Details: dose 100 mg/kg. In a few lines: as §2
Test [6] deals with T3, Inhibitor of nuclear factor kappa-B kinase subunit epsilon (Homo sapiens) (UniProt Q14164).
T3 sequence (whole entry): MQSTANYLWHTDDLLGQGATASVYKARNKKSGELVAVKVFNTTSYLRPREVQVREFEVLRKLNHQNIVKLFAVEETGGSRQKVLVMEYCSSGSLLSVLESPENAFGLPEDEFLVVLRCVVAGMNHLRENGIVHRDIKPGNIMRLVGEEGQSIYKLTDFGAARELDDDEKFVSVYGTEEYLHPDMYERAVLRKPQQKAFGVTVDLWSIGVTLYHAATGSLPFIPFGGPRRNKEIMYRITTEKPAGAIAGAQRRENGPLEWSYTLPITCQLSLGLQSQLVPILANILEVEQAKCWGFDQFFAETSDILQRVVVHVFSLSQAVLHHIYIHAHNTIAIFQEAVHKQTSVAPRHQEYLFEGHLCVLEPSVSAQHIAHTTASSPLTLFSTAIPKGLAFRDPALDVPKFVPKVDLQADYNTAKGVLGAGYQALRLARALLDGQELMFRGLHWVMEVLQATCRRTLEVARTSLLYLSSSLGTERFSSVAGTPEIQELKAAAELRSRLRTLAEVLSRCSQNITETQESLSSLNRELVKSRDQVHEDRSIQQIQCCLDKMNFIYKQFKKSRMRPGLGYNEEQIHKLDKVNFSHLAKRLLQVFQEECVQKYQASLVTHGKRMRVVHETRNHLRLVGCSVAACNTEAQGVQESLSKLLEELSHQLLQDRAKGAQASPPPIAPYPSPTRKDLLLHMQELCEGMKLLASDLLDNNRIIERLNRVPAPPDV
Description: Inhibition of IKKepsilon at 50 uM.

In test [7] the target is T4, Tyrosine-protein kinase ITK/TSK (Homo sapiens) (UniProt Q08881).
T4 sequence (whole entry): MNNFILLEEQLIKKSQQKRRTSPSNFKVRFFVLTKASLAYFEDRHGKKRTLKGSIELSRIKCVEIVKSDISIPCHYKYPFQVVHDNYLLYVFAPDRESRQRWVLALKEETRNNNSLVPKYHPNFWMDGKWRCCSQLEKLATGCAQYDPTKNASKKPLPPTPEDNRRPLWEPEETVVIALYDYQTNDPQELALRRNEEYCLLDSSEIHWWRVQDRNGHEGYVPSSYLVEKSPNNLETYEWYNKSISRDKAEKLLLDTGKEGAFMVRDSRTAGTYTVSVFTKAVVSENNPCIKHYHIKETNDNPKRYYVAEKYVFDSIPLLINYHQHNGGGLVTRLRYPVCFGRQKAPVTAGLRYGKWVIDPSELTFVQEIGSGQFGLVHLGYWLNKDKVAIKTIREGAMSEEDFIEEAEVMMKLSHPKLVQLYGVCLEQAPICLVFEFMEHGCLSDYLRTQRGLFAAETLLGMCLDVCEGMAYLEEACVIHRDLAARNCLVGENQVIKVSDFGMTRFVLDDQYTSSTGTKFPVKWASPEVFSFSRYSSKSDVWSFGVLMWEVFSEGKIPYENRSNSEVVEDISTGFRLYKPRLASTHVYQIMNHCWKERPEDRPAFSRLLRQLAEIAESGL
Nature of the test: Inhibition of EMT at 50 uM.

The target in test [8] is Tyrosine-protein kinase Lck (Homo sapiens) (UniProt P06239). Description: Inhibition of LCK at 50 uM.
Test [9] relates to Mus musculus. Nature of the test: Reduction of LPS-induced serum TNFalpha levels in BALB/c mouse at 30 mg/kg, po relative to control. In kind it is functional. On the set-up: scale not given: the % may be the effect or the level left. Put shortly: as §2

Sequence of Tyrosine-protein kinase Lck (Homo sapiens) (P06239 2-509 limits assumed): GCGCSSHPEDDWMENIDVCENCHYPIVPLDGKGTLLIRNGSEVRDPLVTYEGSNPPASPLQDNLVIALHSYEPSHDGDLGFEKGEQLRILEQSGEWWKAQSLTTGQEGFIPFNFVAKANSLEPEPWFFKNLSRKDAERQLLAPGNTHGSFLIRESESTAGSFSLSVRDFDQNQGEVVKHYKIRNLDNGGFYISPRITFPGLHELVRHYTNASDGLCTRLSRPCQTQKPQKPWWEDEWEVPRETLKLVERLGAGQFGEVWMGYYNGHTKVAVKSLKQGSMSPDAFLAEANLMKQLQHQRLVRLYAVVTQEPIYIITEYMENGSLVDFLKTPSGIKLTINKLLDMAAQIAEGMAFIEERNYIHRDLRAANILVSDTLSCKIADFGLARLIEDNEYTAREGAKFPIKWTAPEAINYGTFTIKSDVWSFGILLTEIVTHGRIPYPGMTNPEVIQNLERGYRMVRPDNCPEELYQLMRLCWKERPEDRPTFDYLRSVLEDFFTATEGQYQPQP

A word on the IC50: it is the concentration that inhibits the measured activity by half. Take `CNc1nc2cc3ccccc3cc2c2c(C)cnn12`: the IC50 was 11 nM in test [1] and 8300 nM in test [2].
Turning to `Cc1cnc2c(NCCN3CCCCC3)nc3cc4ccccc4cc3n12`, the values for the IC50 in [1] and in [2] were 46 nM and 600 nM, respectively.
As for `CNc1nc2cc3ccccc3cc2n2c(C)cnc12`, the IC50 in test [1] was 18 nM; in test [2], 340 nM. This compound also showed an Activity with Mus musculus [3] of 50%. In the test filed under Homo sapiens, the Ratio IC50 worked out at 13.
With `Cn1cnc2c(NCCN)nc3cc4ccccc4cc3c21`, the IC50 in test [1] worked out at 58 nM; in test [4], 1600 nM; in test [2] it was 5900 nM.
On to `CNc1nc2cc3ccccc3cc2c2c1ncn2C`, for which the IC50 in test [4] was found to be 990 nM; in [2] it was 950 nM.
Turning to `CNCCNc1nc2cc3ccccc3cc2n2c(C)cnc12`, in the test with Mus musculus [5], the result was Active. Moreover, the IC50 in test [1] turned out to be 23 nM; in test [4] it was 390 nM; in test [2], 1000 nM. Further, the outcome in test [6], in [7] and in test [8] was inactive.
`Cc1ccc2nc(NCCN)c3ncc(C)n3c2c1.Cl`: in the test with Mus musculus [5], the outcome was Active. For the same compound, the Activity with Mus musculus [9] came to 50%.
`CNCCNc1nc2cc3ccccc3cc2c2c(C)cnn12`: the IC50 in test [1] stood at 35 nM; in test [2] it was 1500 nM.
As to `Cc1cnc2c(NCCO)nc3cc4ccccc4cc3n12`, the IC50 in [1] was determined as 18 nM; in [4], 870 nM; in [2] it was 1400 nM. In addition, the Ratio IC50 in the test filed under Homo sapiens was 48.
